Like-named read-outs stand apart in the source and are kept apart here. Marks after values point to notes of the source that are not given here.
What was measured:
[1] = assay type: in vivo, human; conditions: for tmax: median (min-max); for half-life / t1/2: arithmetic mean (SD); for AUCu/dose, geometric least-squares mean / Cmax,u/dose, geometric least-squares mean: unbound
[2] = Hepatic impairment study: excretion in urine; assay type: in vivo, human
In short: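 Urine from hepatic-impairment and healthy subjects was collected at −12 to 0 h predose, then 0–6, 6–12, 12–24, 24–36 and 36–48 h, and every 24 h to 120 h after a single oral dose. Dosing followed an overnight fast, with fasting until 4 h postdose. Analytes were measured by LC-MS/MS (positive electrospray, MRM) against carbon-13 internal standards.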

[3] = Renal impairment study: safety and tolerability; assay type: in vivo, human
In short: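 In the renal-impairment study, adverse events were recorded from screening until follow-up and coded by System Organ Class and preferred term (MedDRA 17.0). Vital signs, ECGs and clinical laboratory tests were also recorded. All subjects received a single fasted oral 50 mg dose. Healthy subjects returned for follow-up 3–7 days later.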

[4] = cited from earlier work
[5] = Hepatic impairment study: safety and tolerability; assay type: in vivo, human
In short: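 Adverse events were collected from screening until follow-up at 7–14 days postdose and coded by System Organ Class and preferred term (MedDRA 17.0). Vital signs, ECGs and clinical laboratory tests were also recorded. Single fasted oral doses were 50 mg (mild), 50 or 25 mg (moderate), 20 mg (severe Child-Pugh) and 50 mg (healthy).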

[6] = Renal impairment study: excretion in urine and blood dialysate; assay type: in vivo, human; conditions: for dose excreted in dialysate: ESRD, dosed 1 h before dialysis; for fraction excreted in urine: healthy subjects
In short: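 Subjects were ESRD patients on haemodialysis or healthy subjects with creatinine clearance >80 mL/min, each given 50 mg orally while fasted. ESRD patients were dosed once after dialysis and, after a washout of ≥7 days, once 1 h before dialysis. Urine was collected predose and in intervals to 72 h. Dialysate spot samples were taken every 30 min, and parameters were derived by the area under the excretion rate curve method. Analysis was by LC-MS/MS.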

plasma proteins = test: Unbound fraction in plasma; assay type: in vitro ADME, human
In short: (§1)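 Unbound fraction was measured in human plasma by ultrafiltration after a single oral dose. Ultrafiltrate was analysed by LC-MS/MS in MRM mode with carbon-13 internal standards. Within each subject, the mean percentage unbound from 3 results was applied to all of that subject's samples to give the average fraction unbound (fu,av).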

[7] = Unbound fraction in plasma; assay type: in vitro ADME, human; conditions: human, plasma, oral, fu,av, hepatic impairment study, median (min-max)
In short: as §1

[8] = assay type: in vivo, human; conditions: for AUCu, geometric least-squares mean / Cmax,u, geometric least-squares mean / AUCu / Cmax,u: unbound; for AUC, geometric least-squares mean / Cmax, geometric least-squares mean: fixed-effect ANOVA; for tmax: median (min-max)
[9] = moderate hepatic impairment, 50 or 25 mg
[10] = severe hepatic impairment, 20 mg
[11] = non-Asian patients, 75 mg twice daily, used as exposure limit
[12] = healthy subjects, 50 mg, geometric mean (gCV%)
[13] = ESRD, treatment period 1 (50 mg after dialysis), geometric mean (gCV%)
[14] = mild hepatic impairment, 50 mg, geometric mean (gCV%)
[15] = moderate hepatic impairment, 50 mg (N = 6) or 25 mg (N = 2), geometric mean (gCV%)
[16] = moderate hepatic impairment, 50 mg dose only
[17] = ESRD, treatment period 1 (50 mg after dialysis)
[18] = ESRD, treatment period 1, geometric mean (gCV%)
[19] = ESRD, treatment period 2, geometric mean (gCV%)
[20] = healthy subjects, geometric mean (gCV%)

## Cn1cnc2c(F)c(Nc3ccc(Br)cc3Cl)c(C(=O)NOCCO)cc21 [Selumetinib]
[1]; healthy subjects, 50 mg
  AUC/dose, geometric least-squares mean: 53.64 ng·h/mL/mg
  Cmax/dose, geometric least-squares mean: 18.88 ng/mL/mg
  AUCu/dose, geometric least-squares mean: 0.1837 ng·h/mL/mg
  Cmax,u/dose, geometric least-squares mean: 0.06473 ng/mL/mg
[1]; human, plasma, oral, 20 mg, tmax, severe hepatic impairment
  tmax: 1 h
[1]; human, plasma, oral, 50 mg, t1/2, healthy subjects
  half-life: 8.02 h
[1]; human, plasma, oral, 50 mg, t1/2, mild hepatic impairment
  half-life: 7.72 h
[1]; human, plasma, oral, 50 mg, t1/2, moderate hepatic impairment, 50 mg dose only
  half-life: 9.92 h
[1]; human, plasma, oral, 50 mg, tmax, healthy subjects
  tmax: 1 h
[1]; human, plasma, oral, 50 mg, tmax, mild hepatic impairment
  tmax: 1.25 h
[1]; human, plasma, oral, 50 mg, tmax, moderate hepatic impairment, 50 mg dose only
  tmax: 1 h
[1]; mild hepatic impairment
  AUC/dose lower than in healthy subjects: 14%
  Cmax/dose lower than in healthy subjects: 22%
[1]; mild hepatic impairment, 50 mg
  AUC/dose, geometric least-squares mean: 45.93 ng·h/mL/mg
  Cmax/dose, geometric least-squares mean: 14.82 ng/mL/mg
  AUCu/dose, geometric least-squares mean: 0.1271 ng·h/mL/mg
  Cmax,u/dose, geometric least-squares mean: 0.04094 ng/mL/mg
[1]; moderate hepatic impairment
  AUC/dose higher than in healthy subjects: 59%
  Cmax/dose higher than in healthy subjects: 25%
[1]; [9]
  AUC/dose, geometric least-squares mean: 85.11 ng·h/mL/mg
  Cmax/dose, geometric least-squares mean: 23.57 ng/mL/mg
  AUCu/dose, geometric least-squares mean: 0.2585 ng·h/mL/mg
  Cmax,u/dose, geometric least-squares mean: 0.07165 ng/mL/mg
[1]; severe hepatic impairment
  AUC/dose higher than in healthy subjects: 57%
[1]; [10]
  AUC/dose, geometric least-squares mean: 84.29 ng·h/mL/mg
  Cmax/dose, geometric least-squares mean: 18.53 ng/mL/mg
  AUCu/dose, geometric least-squares mean: 0.5828 ng·h/mL/mg
  Cmax,u/dose, geometric least-squares mean: 0.1280 ng/mL/mg
[2]; healthy subjects, 50 mg
  dose excreted in urine: 0.44%
[2]; mild hepatic impairment, 50 mg
  dose excreted in urine: 0.46%
[2]; moderate hepatic impairment
  dose excreted in urine: 0.50%
[2]; [10]
  dose excreted in urine: 0.90%
[3]; healthy subjects, 50 mg
  AEs reported: No AEs were reported
[3]; single oral dose 50 mg
  tolerability: well tolerated
[4]; healthy volunteers
  dose linearity of pharmacokinetics: linear pharmacokinetics up to 75 mg
[4]; [11]
  mean steady-state AUC(0-12): 4736 ng·h/mL
  mean steady-state Cmax: 1307 ng/mL
[5]; all 32 subjects (N = 2 each)
  most frequently reported AEs, diarrhea and vomiting, each: 6.3%
[5]; all 32 subjects, mild or moderate severity
  subjects reporting at least 1 AE: 15.6%
[5]; single oral dose 20-50 mg
  tolerability: well tolerated
[6]
  dose excreted in dialysate: 0.92%
[6]; 50 mg
  fraction excreted in urine: 0.49%
[6]; human, blood dialysate, oral, 50 mg
  clearance: 9.63 mL/min
[6]; in vivo
  dialysis clearance in ESRD as percentage of CL/F in the healthy subjects group: approximately 3%
Plasma proteins; hepatic impairment study, mild or moderate impairment
  difference of unbound fraction compared with healthy subjects: ≤ 20%
Plasma proteins; hepatic impairment study, severe impairment
  increase in the unbound fraction compared with healthy subjects: ~90%
Plasma proteins; human, plasma, oral, 50 mg, fu,av, renal impairment study, healthy subjects, median (min-max)
  fraction unbound: 0.004
[7]; 20 mg, severe impairment
  fraction unbound: 0.0065
[7]; 50 mg, healthy subjects
  fraction unbound: 0.0035
[7]; 50 mg, mild impairment
  fraction unbound: 0.0028
[7]; 50 mg, moderate impairment, 50 mg dose only
  fraction unbound: 0.003
[8]; 50 mg
  AUC lower in the ESRD group (dosed post dialysis) vs healthy subjects: 28%
[8]; ESRD, 50 mg
  AUC lower when dosed before vs after dialysis: 17%
  Cmax lower when dosed before vs after dialysis: 30%
[8]; [12]
  CL/F: 19.1 L/h
  AUCu: 10.6 (23.0) ng·h/mL
  Cmax,u: 3.48 (42.5) ng/mL
[8]; human, plasma, oral, 50 mg, Cmax, healthy subjects, geometric mean (gCV%)
  Cmax: 863 ng/mL
[8]; human, plasma, oral, 50 mg, t1/2, healthy subjects, arithmetic mean (SD)
  half-life: 7.34 h
[8]; ESRD, treatment period 1
  AUCu, geometric least-squares mean: 10.25 ng·h/mL
  Cmax,u, geometric least-squares mean: 3.95 ng/mL
[8]; [13]
  AUCu: 10.3 (20.1) ng·h/mL
  Cmax,u: 3.95 (34.7) ng/mL
[8]; healthy subjects
  AUCu, geometric least-squares mean: 10.55 ng·h/mL
  Cmax,u, geometric least-squares mean: 3.48 ng/mL

## O=C(NOCCO)c1cc2nc[nH]c2c(F)c1Nc1ccc(Br)cc1Cl [N‐desmethyl selumetinib]
[1]; healthy subjects, 50 mg
  AUC(0–t)/dose, geometric least-squares mean: 4.841 ng·h/mL/mg
  Cmax/dose, geometric least-squares mean: 1.809 ng/mL/mg
  t1/2: 9.24 (3.33) h
  tmax: 1.00 (1.00‐2.00) h
[1]; [12]
  AUC(0–t)/dose: 4.84 (43.4) ng·h/mL/mg
  Cmax/dose: 1.81 (57.0) ng/mL/mg
[1]; mild hepatic impairment
  AUC(0-t)/dose lower than in healthy subjects: 49%
  Cmax/dose lower than in healthy subjects: 56%
[1]; mild hepatic impairment, 50 mg
  AUC(0–t)/dose, geometric least-squares mean: 2.445 ng·h/mL/mg
  Cmax/dose, geometric least-squares mean: 0.8041 ng/mL/mg
  t1/2: 5.18 (1.51) ^f h
  tmax: 1.50 (1.00‐4.00) h
[1]; [14]
  AUC(0–t)/dose: 2.45 (41.1) ng·h/mL/mg
  Cmax/dose: 0.804 (57.7) ng/mL/mg
[1]; mild vs healthy
  AUC(0–t)/dose, Hepatic impairment/healthy ratio (90%CI): 50.51 (28.28, 90.19) %
  Cmax/dose, Hepatic impairment/healthy ratio (90%CI): 44.44 (25.70, 76.85) %
[1]; moderate hepatic impairment
  AUC(0-t)/dose lower than in healthy subjects: 62%
  Cmax/dose lower than in healthy subjects: 70%
[1]; [15]
  AUC(0–t)/dose: 1.83 (129.6) ng·h/mL/mg
  Cmax/dose: 0.548 (102.8) ng/mL/mg
[1]; [16]
  t1/2: 7.72 (2.92) ^i h
  tmax: 1.25 (1.00‐1.50) ^f h
[1]; [9]
  AUC(0–t)/dose, geometric least-squares mean: 1.826 ng·h/mL/mg
  Cmax/dose, geometric least-squares mean: 0.5485 ng/mL/mg
[1]; moderate vs healthy
  AUC(0–t)/dose, Hepatic impairment/healthy ratio (90%CI): 37.72 (21.12, 67.37) %
  Cmax/dose, Hepatic impairment/healthy ratio (90%CI): 30.31 (17.53, 52.42) %
[1]; severe hepatic impairment, 20 mg (N = 3), geometric mean (gCV%)
  MRCmax (metabolite-to-parent Cmax ratio): 0.00778 (29.2) ^h
[1]; severe hepatic impairment, 20 mg, geometric mean (gCV%)
  Cmax/dose: 0.173 (44.3) ng/mL/mg
[1]; [10]
  tmax: 2.00 (1.50‐2.00) ^h
[2]; healthy subjects, 50 mg
  dose excreted in urine: 0.78%
[2]; mild hepatic impairment, 50 mg
  dose excreted in urine: 0.64%
[2]; moderate hepatic impairment
  dose excreted in urine: 0.20%
[2]; [10]
  dose excreted in urine: 0.09%
[4]; NCT02093728 and NCT02046850
  AUC and Cmax as percentage of the parent compound: ~7%
[6]
  dose excreted in dialysate: 0.089%
[6]; 50 mg
  fraction excreted in urine: 0.73%
Plasma proteins; healthy subjects, in both studies
  median unbound fraction: ~0.6%
Plasma proteins; hepatic impairment study, healthy subjects, 50 mg, median (min-max)
  fu,av: 0.61 (0.54‐0.70) ^j %
Plasma proteins; renal impairment study, healthy subjects, 50 mg, median (min-max)
  fu,av: 0.688 (0.659‐0.712) ^e %
[8]; ESRD treatment period 1 vs healthy
  Cmax, ESRD/Healthy Ratio (90%CI): 84.48 (61.60, 115.86) %
[8]; ESRD treatment period 1 vs healthy, 50 mg
  AUC, ESRD/Healthy Ratio (90%CI): 91.95 (67.73, 124.83) %
[8]; ESRD, 50 mg
  AUC lower when dosed before vs after dialysis: 10%
  Cmax lower when dosed before vs after dialysis: 15%
[8]; ESRD, treatment period 1 (50 mg after dialysis), arithmetic mean (SD)
  t1/2: 6.28 (2.87) ^d h
[8]; [17]
  AUC, geometric least-squares mean: 171.0 ng·h/mL
  tmax: 1.25 (0.50‐3.00) h
[8]; [13]
  Cmax: 45.1 (40.4) ng/mL
  AUCu: 2.10 (19.2) ^e ng·h/mL
  Cmax,u: 0.561 (14.8) ^e ng/mL
[8]; ESRD, treatment period 1
  Cmax, geometric least-squares mean: 45.15 ng/mL
[8]; [18]
  MRAUC (metabolite-to-parent AUC ratio): 0.0864 (45.9) ^d
  MRCmax (metabolite-to-parent Cmax ratio): 0.0623 (42.8)
[8]; ESRD, treatment period 2 (50 mg 1 h before dialysis), arithmetic mean (SD)
  t1/2: 5.79 (2.52) ^d h
[8]; ESRD, treatment period 2 (50 mg 1 h before dialysis), geometric mean (gCV%)
  Cmax: 38.5 (57.7) ng/mL
[8]; ESRD, treatment period 2 (50 mg 1 h before dialysis)
  tmax: 1.50 (1.00‐2.00) h
[8]; [19]
  MRAUC (metabolite-to-parent AUC ratio): 0.0930 (48.6) ^d
  MRCmax (metabolite-to-parent Cmax ratio): 0.0759 (35.9)
[8]; healthy subjects, 50 mg, arithmetic mean (SD)
  t1/2: 5.41 (1.40) h
[8]; healthy subjects, 50 mg
  AUC, geometric least-squares mean: 185.9 ng·h/mL
  tmax: 1.50 (1.00‐3.00) h
[8]; [12]
  Cmax: 53.4 (52.1) ng/mL
  AUCu: 1.72 (14.4) ^e ng·h/mL
  Cmax,u: 0.619 (8.5) ^e ng/mL
[8]; healthy subjects
  Cmax, geometric least-squares mean: 53.45 ng/mL
[8]; [20]
  MRAUC (metabolite-to-parent AUC ratio): 0.0710 (38.4)
  MRCmax (metabolite-to-parent Cmax ratio): 0.0619 (32.9)

— article PMC5412920 (Journal of Clinical Pharmacology, 2016)
